Screening data deposited in PubChem by several laboratories.
Only a selection was taken, and hits are over-represented in it overall.
UPR CHOP act = apoptotic UPR (CHOP) activation | CHO-CHOP luciferase reporter, luminescence; percent of tunicamycin response over DMSO baseline | activation, % at 10 µM | hit rate 0.34% among 330,000;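 active means at 10 µM dose, activation of 40% or more, normalized to positive control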
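Dosing – one dose, 10 µM in 0.5% DMSO · System – CHO-CHOP cells, stable luciferase reporter of PERK-eIF2a-CHOP signalling · Input – 500 cells/well · Control set – tunicamycin 10 µg/mL final as positive, DMSO-only wells as negative · Timing – 6 h compound treatment, 37 °C · Measure – % activation vs tunicamycin · Technique – luminescence read with Steady-Glo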
CTSL1 counter = blocks F. hepatica cathepsin L1 in PFM18AAP counter-screen; recombinant F. hepatica cathepsin L1, Z-Leu-Arg-MCA fluorescence; hit rate 0.49% among 300,000; inhibition, % at 5.96 µM;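 active means inhibition above the mean of all tested compounds plus 3 SD, set per screening campaign, cut at about 17% in these data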
UPR XBP1 act = adaptive UPR (XBP1) activation; CHO-XBP1 luciferase reporter, IRE1-XBP1 UPR activation, luminescence; percent of tunicamycin response, DMSO as zero; activation, % at 20 µM; hit rate 0.33% among 330,000; AID 463104;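 active means versus positive control, 20 µM dose yields 30% or more activation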
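Material: CHO cell line with stable XBP1 luciferase reporter; schedule: 16-18 h cell attachment at 37 °C, then 6 h compound exposure; signal: glow luminescence from Steady-Glo reagent; medium: serum-containing F12 medium, 10% FBS; benchmarks: tunicamycin 10 µg/mL and vehicle-only wells; read-out: percent activation relative to tunicamycin reference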
CHOP inh = inhibitors of CHOP induction in ER stress response; inhibition, % at 10 µM; CHO-K1 CHOP-promoter luciferase, tunicamycin-induced, 15-18 h; AID 2732; hit rate 3.8% among 220,000;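 active means compounds that reduced the stress-induced luciferase reporter signal by more than about 70% of percent inhibition, limit read from the data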
UCH37 inh = blocks the human deubiquitinase UCH37. Q9Y5K5. purified proteasome/UCH37, Ub-AMC cleavage fluorescence. inhibition, % (test concentration not listed). hit rate 0.33% among 330,000. AID 588478;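 active means mean inhibition over replicate wells above about 20%, limit read from the data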
Target sequence (Q9Y5K5 whole entry, looked up): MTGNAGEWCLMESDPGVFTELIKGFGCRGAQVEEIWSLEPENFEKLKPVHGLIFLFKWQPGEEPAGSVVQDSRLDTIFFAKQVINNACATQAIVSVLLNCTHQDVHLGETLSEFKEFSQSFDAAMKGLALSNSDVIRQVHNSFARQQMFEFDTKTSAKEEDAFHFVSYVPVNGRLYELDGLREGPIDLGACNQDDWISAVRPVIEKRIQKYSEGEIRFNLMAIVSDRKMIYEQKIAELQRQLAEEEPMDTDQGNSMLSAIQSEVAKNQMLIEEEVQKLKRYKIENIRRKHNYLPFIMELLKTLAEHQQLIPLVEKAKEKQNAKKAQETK
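Signal – fluorescence, ex 355 nm, em 460 nm · System – Proteasome-bound UCH37 · Input – 0.15 nM proteasome as dispensed · Timing – 30 min preincubation with enzyme, 25 min cleavage at room temperature · Read-out basis – percent inhibition of cleavage signal versus uninhibited and no-proteasome wells · Medium – Tris-HCl pH 7.4 with ATP-MgCl2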
Hits are given with their value.

`Cc1ccc(NC(=O)CCN2C(=O)NC3(CCCC3)C2=O)c(C)c1` gave UPR CHOP act inactive, UPR XBP1 act inactive and UCH37 inh inactive.
Screening Cc1ccc(-c2nc3cc(NC(=O)C(C)C)ccc3o2)cc1 returned UPR CHOP act inactive, CTSL1 counter inactive, UPR XBP1 act inactive, CHOP inh inactive and UCH37 inh inactive.
Screening O=S(=O)(N1CCCCC1)N1CCN(CC(O)COc2ccc3cc(Br)ccc3c2)CC1 (stereo unspecified) returned UPR CHOP act inactive, CTSL1 counter inactive, UPR XBP1 act inactive, CHOP inh 87 and UCH37 inh inactive.
Cc1cc(C(=O)NN=Cc2ccc(OCc3ccccc3)cc2)c(C)o1 was read as UCH37 inh inactive.
`CC(=NNC(=O)c1cc(C)oc1C)c1ccc2ccccc2c1` gave UCH37 inh inactive.
O=C(Nc1cccc(-c2nc3cccnc3s2)c1)c1cccnc1Cl was read as UPR CHOP act inactive, CTSL1 counter inactive, UPR XBP1 act inactive, CHOP inh inactive and UCH37 inh inactive.
`CC(/C=N/NC(=O)c1cc(C(C)(C)C)[nH]n1)=C\c1ccccc1` gave UPR CHOP act inactive, CTSL1 counter inactive, UPR XBP1 act inactive and CHOP inh 76.
`Cc1ccc(-c2nnn(CC(=O)N(c3ccccc3F)C(C(=O)NC3CCCC3)c3ccco3)n2)o1` (stereo unspecified) gave UPR CHOP act inactive, CTSL1 counter inactive, UPR XBP1 act inactive, CHOP inh inactive and UCH37 inh inactive.
Cc1ccccc1S(=O)(=O)c1c(C)cc(C)n(CC(C)C)c1=O was read as UPR CHOP act inactive, CTSL1 counter inactive, UPR XBP1 act inactive, CHOP inh 86 and UCH37 inh inactive.
Screening CC(=O)C1=C(O)C(=O)N(c2cc(C(C)(C)C)on2)C1c1ccc(Br)cc1 (stereo unspecified) returned UPR CHOP act inactive, CTSL1 counter inactive, UPR XBP1 act inactive, CHOP inh inactive and UCH37 inh inactive.
CCCc1c(C(=O)NN=Cc2cccc(OCc3ccc(F)cc3)c2)nnn1-c1nonc1N was read as UCH37 inh inactive.
Screening O=C1NN(c2ccccc2)C(=O)/C1=C/c1cccs1 returned UPR CHOP act inactive, CTSL1 counter inactive, UPR XBP1 act 31 and CHOP inh inactive.
O=C(O)C1CC=CCC1C(=O)N1CCCC1 (stereo unspecified) was read as UPR CHOP act inactive, CTSL1 counter 18.0, UPR XBP1 act inactive, CHOP inh inactive and UCH37 inh inactive.
Screening Cc1ccc(Nc2nc(N=CNO)n[nH]2)cc1C returned UCH37 inh inactive.
CC1C/C(=N\NC(N)=S)c2cc(Cl)ccc2S1 (stereo unspecified) was read as UPR CHOP act inactive, CTSL1 counter 68, UPR XBP1 act inactive and CHOP inh inactive.
Screening CCCCN(CCCNC(=O)CN1C(=O)COc2ccccc21)c1ccccc1 returned UPR CHOP act inactive, CTSL1 counter inactive, UPR XBP1 act inactive, CHOP inh 73.8 and UCH37 inh inactive.
Screening O=C(O)COc1ccccc1C=NNC(=O)c1cccc(S(=O)(=O)Nc2cccc(Cl)c2)c1 returned UCH37 inh inactive.
COc1ccc(C(NC(=O)C(C)C)c2ccc3cccnc3c2O)cc1 (stereo unspecified) was read as UPR CHOP act inactive, CTSL1 counter inactive, UPR XBP1 act inactive, CHOP inh 78.8 and UCH37 inh inactive.
For COc1ccccc1/C=C/C=Nn1c(-c2cc(-c3ccccc3)n[nH]2)n[nH]c1=S the results were UCH37 inh inactive.
Screening O=C(C[C@H]1C[C@H](C(=O)N2CCCCC2)[C@@]2(CCc3ccccc3)c3[nH]c4ccc(Cl)cc4c3CCN2C1=O)NCCc1ccccn1 returned UPR CHOP act inactive, UPR XBP1 act inactive and UCH37 inh inactive.
Screening Cc1ccc(C(c2c(C)nn(-c3ccccc3)c2N)c2c(C)nn(-c3ccccc3)c2N)cc1 returned UPR CHOP act inactive, CTSL1 counter inactive, UPR XBP1 act inactive and CHOP inh inactive.
O=C(Cn1cncn1)NN=Cc1cc([N+](=O)[O-])ccc1O was read as UCH37 inh inactive.
`O=[N+]([O-])c1ccc(O)c2cccnc12` gave UPR CHOP act inactive, CTSL1 counter inactive, UPR XBP1 act inactive, CHOP inh inactive and UCH37 inh inactive.
For O=C(Nc1ccccc1Oc1ccccc1)c1ccc(Br)o1 the results were UPR CHOP act inactive, CTSL1 counter inactive, UPR XBP1 act inactive, CHOP inh 86 and UCH37 inh inactive.
Screening COCCNC(=O)/C(C#N)=C1\N=C(NC(=O)c2cccs2)c2ccccc21 returned UPR CHOP act inactive, CTSL1 counter inactive, UPR XBP1 act inactive and UCH37 inh inactive.
`O=C(NN1C(=O)/C(=C/c2ccc(O)c([N+](=O)[O-])c2)SC1=S)c1ccccc1Cl` gave UPR CHOP act inactive, CTSL1 counter inactive, UPR XBP1 act inactive, CHOP inh inactive and UCH37 inh 24.2.
Screening O=C1Nc2ccccc2Oc2cc([N+](=O)[O-])ccc21 returned UPR CHOP act inactive, CTSL1 counter inactive, UPR XBP1 act inactive, CHOP inh 74 and UCH37 inh inactive.
Screening COc1cc(C(=O)Nc2ccc(C)cn2)c([N+](=O)[O-])cc1OC returned UPR CHOP act inactive, CTSL1 counter inactive, UPR XBP1 act inactive, CHOP inh inactive and UCH37 inh inactive.
`CC(NC(=O)CCCOc1ccc(Cl)cc1)c1ccccc1` (stereo unspecified) gave UPR CHOP act inactive, CTSL1 counter inactive, UPR XBP1 act inactive, CHOP inh inactive and UCH37 inh inactive.
`O=C(Nc1ccc(F)cc1)Nc1nnc(-c2ccncc2)s1` gave UPR CHOP act inactive, CTSL1 counter inactive, UPR XBP1 act inactive, CHOP inh inactive and UCH37 inh inactive.
O=C(CC1CCCCC1)N1CCC(c2nc(-c3ccc(S(=O)(=O)N4CCCC4)cc3)no2)CC1 was read as UPR CHOP act inactive, CTSL1 counter inactive, UPR XBP1 act inactive, CHOP inh 95.1 and UCH37 inh inactive.
`CC1=C(C(=O)Nc2cc(-c3cccc(F)c3)[nH]n2)C2(CCCCC2)OC1=O` gave UPR CHOP act inactive, CTSL1 counter inactive, UPR XBP1 act inactive, CHOP inh 82 and UCH37 inh inactive.
For CC(=O)N(C1=C(N2CCOCC2)C(=O)c2ccccc2C1=O)c1ccc(C(=O)O)cc1 the results were UPR CHOP act inactive, CTSL1 counter inactive, UPR XBP1 act inactive, CHOP inh inactive and UCH37 inh 24.
Cc1ccc(COc2ccc(/C=N/NC(=O)c3nnn(-c4nonc4N)c3COc3ccc(F)cc3)cc2)cc1 was read as UPR CHOP act inactive, CTSL1 counter inactive, UPR XBP1 act inactive and CHOP inh 82.
For CC(C)N(C(=O)Nc1ccc2nsnc2c1)C(C)C the results were UPR CHOP act inactive, CTSL1 counter 114, UPR XBP1 act inactive, CHOP inh inactive and UCH37 inh inactive.
`CC(=O)c1cc2c(cc1NC(=O)CN1CCCCCCC1)OCO2` gave UPR CHOP act inactive, CTSL1 counter inactive, UPR XBP1 act inactive, CHOP inh 85.1 and UCH37 inh inactive.
Screening CC(C)(C)S(=O)(=O)N1C[C@@H]2CC/C=C\C/C(c3ccccc3)=C\2[C@H]1CCO returned UCH37 inh 20.
Screening O=C(COC(=O)CNC(=O)C1CCCCC1)Nc1ccc2ccccc2c1 returned UPR CHOP act inactive, CTSL1 counter 27, UPR XBP1 act inactive, CHOP inh inactive and UCH37 inh inactive.
Screening Oc1c(C=NNc2cccc3cccnc23)ccc2ccccc12 returned UCH37 inh inactive.
`CC(=O)Nc1ccc(-c2csc(NN=C(C)c3ccccc3)n2)cc1` gave UCH37 inh inactive.
`Cc1cc(C(=O)Nc2c(C)nn(Cc3ccc(F)cc3)c2C)on1` gave UPR CHOP act inactive, CTSL1 counter inactive, UPR XBP1 act inactive, CHOP inh 81 and UCH37 inh inactive.
